Measured values from ChEMBL document CHEMBL1145555, “Combination of virtual screening and high throughput gene profiling for identification of novel liver X receptor modulators” (2008).
Active and inactive are the calls of the source. No cut-off for these calls is given here.

What was measured:
THP-1 [1] = assay: Induction of SREBP1c gene expression in human THP1 cells at 10 uM by array plate mRNA assay; type: functional
How it was run: (§1)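 Multiplex quantitative nuclease protection assay (ArrayPlate mRNA) of LXR-regulated genes, run at the same time as housekeeping genes. Compounds were tested at 10 µM alongside a negative control compound. CV% generally below 20%.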

THP-1 [2] = assay: Induction of HDS11B1 gene expression in human THP1 cells at 10 uM using Array plate mRNA assay; type: functional; how it was run: as §1
THP-1 [3] = assay: Induction of SCD1 gene expression in human THP1 cells at 10 uM by array plate mRNA assay; type: functional; how it was run: as §1
THP-1 [4] = assay: Induction of Cox2 gene expression in human THP1 cells at 10 uM by array plate mRNA assay; type: functional; how it was run: as §1
THP-1 [5] = assay: Induction of IL6 gene expression in human THP1 cells at 10 uM by array plate mRNA assay; type: functional; how it was run: as §1
THP-1 [6] = assay: Induction of APOE gene expression in human THP1 cells at 10 uM by array plate mRNA assay; type: functional; how it was run: as §1
THP-1 [7] = assay: Induction of ABCA1 gene expression in human THP1 cells at 10 uM by array plate mRNA assay; type: functional; how it was run: as §1
THP-1 [8] = assay: Induction of TBP gene expression in human THP1 cells at 10 uM using by array plate mRNA assay; type: functional; how it was run: as §1
THP-1 [9] = assay: Induction of FASN gene expression in human THP1 cells at 10 uM by array plate mRNA assay; type: functional; how it was run: as §1
THP-1 [10] = assay: Induction of B2M gene expression in human THP1 cells at 10 uM by array plate mRNA assay; type: functional; how it was run: as §1
THP-1 [11] = assay: Induction of NR1H2 gene expression in human THP1 cells at 10 uM by array plate mRNA assay; type: functional; how it was run: as §1
THP-1 [12] = assay: Induction of LXRalpha gene expression in human THP1 cells at 10 uM by array plate mRNA assay; type: functional; how it was run: as §1
THP-1 [13] = assay: Induction of ACTB gene expression in human THP1 cells at 10 uM by array plate mRNA assay; type: functional; how it was run: as §1
THP-1 [14] = assay: Induction of ABCG1 gene expression in human THP1 cells at 10 uM by array plate mRNA assay; type: functional; how it was run: as §1
[15] = target: T1, Oxysterols receptor LXR-alpha (Homo sapiens) (UniProt Q13133); assay: Agonist activity at human LXRalpha by SRC1 cofactor recruitment assay; type: functional
T1 sequence (whole entry): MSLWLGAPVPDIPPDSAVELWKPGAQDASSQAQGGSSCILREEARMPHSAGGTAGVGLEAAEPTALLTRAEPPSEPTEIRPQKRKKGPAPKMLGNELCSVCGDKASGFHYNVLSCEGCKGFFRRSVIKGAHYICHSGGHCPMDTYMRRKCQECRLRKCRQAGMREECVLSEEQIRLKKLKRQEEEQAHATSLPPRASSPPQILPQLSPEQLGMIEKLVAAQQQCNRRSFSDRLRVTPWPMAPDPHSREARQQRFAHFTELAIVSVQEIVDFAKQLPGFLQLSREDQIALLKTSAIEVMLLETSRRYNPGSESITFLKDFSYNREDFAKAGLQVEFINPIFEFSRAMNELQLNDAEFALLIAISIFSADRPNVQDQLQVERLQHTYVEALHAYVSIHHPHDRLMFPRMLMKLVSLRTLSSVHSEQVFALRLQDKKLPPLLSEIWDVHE
How it was run: (§2)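 HTRF coactivator recruitment: His-tagged human LBD (LXRα 2 nM or LXRβ 1 nM) incubated with compound, 20 nM biotin-SRC1 peptide, 5 nM streptavidin-allophycocyanin and Eu-anti-His antibody (1 nM for α, 0.5 nM for β). Incubated 1 h at room temperature with shaking. EC50 taken from the 665/615 nm time-resolved fluorescence ratio.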

[16] = target: T2, Oxysterols receptor LXR-beta (Homo sapiens) (UniProt P55055); assay: Agonist activity at human LXRbeta by SRC1 cofactor recruitment assay; type: functional; how it was run: as §2
T2 sequence (whole entry): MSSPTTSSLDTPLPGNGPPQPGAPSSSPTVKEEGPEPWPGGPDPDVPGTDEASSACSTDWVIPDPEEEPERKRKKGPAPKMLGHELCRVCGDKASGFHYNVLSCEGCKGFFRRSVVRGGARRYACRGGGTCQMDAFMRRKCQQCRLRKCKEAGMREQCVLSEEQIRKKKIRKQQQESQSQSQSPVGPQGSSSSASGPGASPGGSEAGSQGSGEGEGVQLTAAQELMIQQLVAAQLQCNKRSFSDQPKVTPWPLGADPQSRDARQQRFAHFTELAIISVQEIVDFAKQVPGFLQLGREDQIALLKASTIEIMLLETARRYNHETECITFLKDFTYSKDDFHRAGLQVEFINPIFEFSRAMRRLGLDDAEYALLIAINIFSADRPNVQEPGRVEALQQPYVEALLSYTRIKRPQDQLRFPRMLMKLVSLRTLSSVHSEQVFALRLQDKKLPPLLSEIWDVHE

HepG2 = assay: Induction of lipogenesis in human HepG2 cells after 24 hrs; type: functional, cell-based
How it was run: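 HepG2 cells pretreated with compound or vehicle for 24 h, then given 1 µCi [14C]glycerol for a further 48 h. Cellular triglycerides extracted, resolved by TLC and quantified by phosphorimaging. Reported as fold induction over vehicle. Mean of triplicates, single experiment.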

THP-1 [17] = assay: Induction of cholesterol efflux in human THP1 cells; type: functional, cell-based
How it was run: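 THP-1 cells differentiated to macrophages with 200 nM PMA for 30 h. Labelled 18 h with 0.6 µCi [1,2-3H]cholesterol plus 16 µg/mL acLDL and PMA. Treated with compound 6 h in serum-free medium with 2 mg/mL BSA, then 18 h more with 5 µg/mL apoA-I plus compound. Supernatant radioactivity expressed as fold over vehicle. Mean of triplicates, single experiment.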

Structure (SMILES) | Activity (THP-1 [1]) | Activity (THP-1 [2]) | Activity (THP-1 [3]) | Activity (THP-1 [4]) | Activity (THP-1 [5]) | Activity (THP-1 [6]) | Activity (THP-1 [7]) | Activity (THP-1 [8]) | Activity (THP-1 [9]) | Activity (THP-1 [10]) | Activity (THP-1 [11]) | Activity (THP-1 [12]) | Activity (THP-1 [13]) | Activity (THP-1 [14]) | Activity [15] | Activity [16] | Activity (HepG2) | Activity (THP-1 [17])
O=C(O)Cc1cccc(OCCCN(Cc2cccc(C(F)(F)F)c2Cl)CC(c2ccccc2)c2ccccc2)c1 | 5.28 | 0.8 | 12.82 | 1.2 | 1.02 | 4.13 | 10.04 | 1.25 | 3.77 | 1.18 | 1.22 | 4.7 | 0.89 | 24.92 | – | – | – | –
C[C@H](CC[C@@H]1OC1(C)C)[C@H]1CC[C@H]2[C@@H]3CC=C4C[C@@H](O)CC[C@]4(C)[C@H]3CC[C@]12C [24(S),25-EPOXYCHOLESTEROL] | 2.05 | 0.79 | 1.17 | 1.35 | 0.82 | 2.61 | 5.59 | 0.99 | 0.89 | 1.25 | 1.09 | 3.41 | 0.9 | 9.91 | – | – | – | –
O=S(=O)(c1ccccc1)N(CC(F)(F)F)c1ccc(C(O)(C(F)(F)F)C(F)(F)F)cc1 [T091317] | 4.09 | 1.26 | 8.16 | 0.93 | 1.78 | 4.2 | 5.9 | 1.05 | 2.59 | 1.17 | 1.17 | 4.56 | 0.93 | 15.05 | – | – | – | –
C[C@@H]1C2Cc3ccc(O)cc3[C@]1(C)CCCN2CCc1ccccc1 | 4.05 | 1.43 | 4.76 | 1.2 | 0.91 | 3.34 | 4.53 | 1.19 | 1.75 | 1.05 | 1.16 | 3.93 | 0.93 | 13.56 | Active | Active | Active | Active
